UCH37 DUB inh – blocks the human deubiquitinase UCH37; Q9Y5K5; 0.33% of 330,000 active; AID 588478; inhibition, % (concentration not given with the values); purified proteasome/UCH37, Ub-AMC cleavage fluorescence;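 active means mean inhibition over replicate wells above about 20%, limit read from the data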
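assay system = human UCH37 enzyme supplied as purified proteasome complex | amount = proteasome at 0.15 nM in the dispensed enzyme solution | schedule = 30 min compound-proteasome preincubation then 25 min substrate reaction, room temperature | measured by = fluorescence, ex 355 nm, em 460 nm | benchmarks = no-proteasome wells (full inhibition) and compound-free wells (no inhibition)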
Rce1 inhib – blocks yeast Ras-converting enzyme | AID 2563 | calls only | Q03530 | yeast membranes, quenched prenylated peptide cleavage fluorescence | 0.27% of 290,000 active;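 active means fall in fluorescence gain of 50% or more versus controls, with final raw signal at or below 3038400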
beta cell repl – induces beta-cell replication in MIN6 cells; MIN6 cells proliferation, ATPlite luminescence, 48 h; cells starved in 0.2% serum; 100% = growth in 10% serum; proliferation, % at 10 µM; 0.29% of 330,000 active; AID 2380;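 active means compounds whose signal lies at least 3.5 SD above the mean of all wells on their plate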
PG9 binder – binds the HIV-1 gp120 antibody PG9; inhibition, % at 6.7 µM; AID 624416; 0.43% of 360,000 active; TR-FRET gp120-PG9 antibody binding; in the data active means inhibition above about 8.5%
CR mimetic SO – yeast age-related superoxide inhibition as caloric restriction mimetic; S. cerevisiae aged cells, superoxide DHE fluorescence; stronger effect = lower value; superoxide response (% of plate mean), % at 10 µM; 0.18% of 330,000 active; AID 2690;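 active means superoxide response under a set limit, about three screen SD below normal, cut at about 65% in these data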;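 further: yeast aged for seven days with compound at 30 °C before DHE staining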
Rev-erbA mod – Rev-erb alpha (human) modulation; Rev-erbα–FITC-DNA binding, fluorescence polarization, 90 min; AID 1259318; activity, % at 10 µM; 0.79% of 370,000 active; P20393;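 active means activity above about 14%, limit read from the data; passing the limit was not always enough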
Target sequence (P20393 whole entry, looked up): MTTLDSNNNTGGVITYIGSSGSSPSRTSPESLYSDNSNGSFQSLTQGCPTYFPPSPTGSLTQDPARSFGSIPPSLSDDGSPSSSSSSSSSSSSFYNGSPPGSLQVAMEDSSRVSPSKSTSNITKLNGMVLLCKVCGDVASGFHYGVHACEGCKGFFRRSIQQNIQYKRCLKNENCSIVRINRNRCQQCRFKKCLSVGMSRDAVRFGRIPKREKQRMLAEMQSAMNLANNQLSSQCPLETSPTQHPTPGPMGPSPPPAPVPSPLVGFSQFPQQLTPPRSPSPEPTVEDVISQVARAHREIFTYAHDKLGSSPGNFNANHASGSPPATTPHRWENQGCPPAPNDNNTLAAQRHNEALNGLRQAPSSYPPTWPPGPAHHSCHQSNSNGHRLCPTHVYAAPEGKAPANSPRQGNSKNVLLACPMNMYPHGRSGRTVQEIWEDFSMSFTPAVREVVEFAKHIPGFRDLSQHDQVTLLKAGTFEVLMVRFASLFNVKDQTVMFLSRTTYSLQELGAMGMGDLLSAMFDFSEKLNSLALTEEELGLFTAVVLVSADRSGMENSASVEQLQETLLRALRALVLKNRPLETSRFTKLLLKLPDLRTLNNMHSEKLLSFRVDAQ
PG9 binder conf – PG9 antibody binding, confirmed; shares compounds with PG9 binder; TR-FRET PG9 antibody binding, biochemical; inhibition, % at 6.7 µM; AID 651571; 90% of 1,500 active; in the data active means inhibition above about 9%
PGV04 Ab binding – counter-screen for PG9 binders: binding control antibody PGV04. shares compounds with PG9 binder. 95% of 1,500 active. TR-FRET PGV04 antibody-gp120 binding, biochemical. inhibition, % at 6.7 µM. AID 651604; in the data active means inhibition above about 9.5%
PG9 bind DR – PG9 antibody binding, dose response; shares compounds with PG9 binder; TR-FRET PG9 antibody-gp120 binding inhibition; IC50, µM; 95 tested, under 10 active; in the data active means IC50 below about 10 µM
PGV04 DR counter – binds control antibody PGV04 in PG9 counter-screen; shares compounds with PG9 binder; TR-FRET binding to control antibody PGV04; IC50, µM; 20% of 95 active; AID 651937
PG126 DR counter – PG126 binding, dose response counter-screen; IC50, µM; 20% of 95 active; shares compounds with PG9 binder; TR-FRET binding to antibody PG126, counterscreen
NR1D1 mod conf – Rev-erb alpha (human) modulation, hit confirmation. 61% of 3,000 active. activation, % at 25 µM. shares compounds with Rev-erbA mod. Rev-erb alpha FITC-DNA binding, fluorescence polarization, 90 min;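 active means activation at or above a set limit, or at least 3 SD above the negative control mean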
RORg DNA counter – RORgamma DNA-binding activity, dose-response counter-screen | IC50, µM | purified RORgamma protein-FITC-DNA binding, fluorescence polarization | 8% of 910 active | shares compounds with Rev-erbA mod;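 active means Compounds whose fitted half-maximal concentration for disrupting protein-DNA binding is below 10 micromolar; the record names Rev-erb in its text, so the target is in doubt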
Large screens that a line does not name were inactive (follow-up assays come after a bar, where shown). The list is not random: actives were taken first. Their share in the collection is about 1.9%. Unless noted, no stated cut-off is given here; in the data, active means IC50 below about 9 µM; inactive means the rest.

COc1ccc(NC(=O)COC(=O)c2cc(SC)ccc2Cl)c(OC)c1	PG9 binder 18, Rev-erbA mod 34 | PG9 binder conf 30 | PGV04 Ab binding 45 | NR1D1 mod conf 29
CCCCCCn1c(SCC(=O)Nc2cc(C)on2)nc2ccccc2c1=O	PG9 binder 30.9, Rev-erbA mod 41.2 | PG9 binder conf 23.2 | PGV04 Ab binding 31.9 | NR1D1 mod conf 18.1
O=C1NCCCC1=NNc1ccc(Br)cc1	none (no result: Rce1 inhib, beta cell repl, PG9 binder, CR mimetic SO, Rev-erbA mod)
O=C(CSc1ncnc2c1oc1ccccc12)c1cccs1	PG9 binder 29, Rev-erbA mod 73 | PG9 binder conf 30 | PGV04 Ab binding 52 | NR1D1 mod conf 66 | RORg DNA counter inactive
CCOc1ccc(-c2c(C(=O)NN=CC3CC=CCC3)nnn2-c2nonc2N)cc1 (stereo not given)	none (no result: Rce1 inhib, beta cell repl, PG9 binder, CR mimetic SO, Rev-erbA mod)
COc1cccc(/C=N/NC(=O)Cn2ccnc2C)c1	none (no result: UCH37 DUB inh)
Cc1cc(-n2c(SCC(=O)NCCC3=CCCCC3)nc3n[nH]c(C)c3c2=N)ccc1Cl	PG9 binder 41.3, Rev-erbA mod 45.2 | PG9 binder conf 46.1 | PGV04 Ab binding 57.9 | NR1D1 mod conf 21.0
Cc1ccc(-c2nnc(NCc3nc4ccccc4[nH]3)c3ccccc23)cc1S(=O)(=O)N(C)C	PG9 binder 11.5, Rev-erbA mod 75.6 | PG9 binder conf 21.4 | PGV04 Ab binding 34.3 | NR1D1 mod conf 52.5 | RORg DNA counter inactive
CCOC(=O)c1c(NC(=O)COC(=O)CCOc2ccccc2C)sc(C(=O)NC)c1C	PG9 binder 31, Rev-erbA mod 72 | PG9 binder conf 48 | PGV04 Ab binding 57 | NR1D1 mod conf 46 | RORg DNA counter inactive
Cc1cc(C)nc(N2CCC(C(=O)Nc3ccc(Oc4ccccc4)cc3)CC2)n1	none
CCCOc1ccc(C=NNC(=O)CCc2n[nH]c(=O)[nH]c2=O)cc1OC	none (no result: Rce1 inhib, beta cell repl, PG9 binder, CR mimetic SO, Rev-erbA mod)
Cc1ccc(-c2nc3ncccc3o2)cc1NC(=O)COc1ccccc1	PG9 binder 9.1, Rev-erbA mod 21.8 | PG9 binder conf 12.6 | PGV04 Ab binding 18.1 | NR1D1 mod conf inactive
CCCc1nc(SCC(=O)Nc2nnc(CC)s2)c2c(C)c(C)sc2n1	PG9 binder 12.3, Rev-erbA mod 26.2 | PG9 binder conf 17.7 | PGV04 Ab binding 15.9 | PG9 bind DR inactive | PGV04 DR counter inactive | PG126 DR counter inactive | NR1D1 mod conf inactive
NC(=O)NN=C1CCS(=O)(=O)c2ccc(F)cc21	none (no result: Rce1 inhib, beta cell repl, PG9 binder, CR mimetic SO, Rev-erbA mod)
COc1ccc(C(=O)NN=C(C)c2ccc(N3CCCCC3)cc2)cc1	none (no result: Rce1 inhib, beta cell repl, PG9 binder, CR mimetic SO, Rev-erbA mod)
O=C(O)C(=NNC(=O)c1ccc(Cl)cc1)c1ccccc1	none (no result: Rce1 inhib, beta cell repl, PG9 binder, CR mimetic SO, Rev-erbA mod)
CCN(Cc1nc2cc(Cl)ccc2c(=O)[nH]1)C(=O)C1CC(=O)N(c2cccc3ccccc23)C1 (stereo not given)	none (no result: Rce1 inhib)
O=C(Cn1cc(C(F)(F)F)ccc1=O)NN=Cc1ccccc1	none (no result: Rce1 inhib, beta cell repl, PG9 binder, CR mimetic SO, Rev-erbA mod)
Cc1ccc2nc(SCC(=O)NCc3ccco3)c(C)cc2c1	none
O=c1cc(-c2ccccc2)[nH]c2nc3ccccc3n12	PG9 binder 12.7, Rev-erbA mod 24.4 | PG9 binder conf 20.1 | PGV04 Ab binding 32.1 | NR1D1 mod conf 16.6
O=C(NN=Cc1cccc([N+](=O)[O-])c1)C1CC(=O)N(c2ccc(F)cc2)C1 (stereo not given)	none (no result: Rce1 inhib, beta cell repl, PG9 binder, CR mimetic SO, Rev-erbA mod)
CCN(CC)C(=O)c1ccc2c(=O)n(Cc3ccc4c(c3)OCO4)c(=S)[nH]c2c1	PG9 binder 24.1, Rev-erbA mod 28.6 | PG9 binder conf inactive | PGV04 Ab binding inactive | NR1D1 mod conf inactive

Screens (PubChem)
